IMP-1 inhibitor – IMP-1 metallo-beta-lactamase inhibitors, primary screen, biochemical, epi-absorbance readout, Pseudomonas aeruginosa enzyme; metallo-beta-lactamase IMP-1 (Pseudomonas aeruginosa); purified IMP-1, nitrocefin hydrolysis, epi-absorbance fluorescence; inhibition, % at 5.6 µM; hit rate 0.45% among 290,000;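 active means inhibition above the mean plus 3 SD of all compounds in the same screening run, cut at about 4.5% in these data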;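 further: 0% = IMP-1 with DMSO and 100% = DMSO wells lacking enzyme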
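System: purified recombinant IMP-1 beta-lactamase. Medium: Zinc- and detergent-supplemented HEPES buffer, pH 7.1. Compound: one 5.6 µM dose […]. Schedule: 15 min preincubation plus 25 min reaction at 25 °C. Technique: Epi-absorbance fluorescence, 480 nm excitation, 530 nm emission.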
ANO1 block – TMEM16A chloride channel inhibitors, primary screen, cell-based, HTS; HEK293 TMEM16A/YFP iodide influx fluorescence, ionomycin; Anoctamin-1 (Mus musculus), Q8BHY3; AID 588511, 2011; hit rate 1.2% among 310,000; normalized B-score (activity score, 25-100; higher = stronger inhibition) at 10 µM;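 active means ratio plate-corrected score three or more library SD toward inhibition, starting fluorescence score within five deviations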;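 further: score derived from kinetic fluorescence span divided by baseline fluorescence per well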
Target sequence (Q8BHY3 whole entry, looked up): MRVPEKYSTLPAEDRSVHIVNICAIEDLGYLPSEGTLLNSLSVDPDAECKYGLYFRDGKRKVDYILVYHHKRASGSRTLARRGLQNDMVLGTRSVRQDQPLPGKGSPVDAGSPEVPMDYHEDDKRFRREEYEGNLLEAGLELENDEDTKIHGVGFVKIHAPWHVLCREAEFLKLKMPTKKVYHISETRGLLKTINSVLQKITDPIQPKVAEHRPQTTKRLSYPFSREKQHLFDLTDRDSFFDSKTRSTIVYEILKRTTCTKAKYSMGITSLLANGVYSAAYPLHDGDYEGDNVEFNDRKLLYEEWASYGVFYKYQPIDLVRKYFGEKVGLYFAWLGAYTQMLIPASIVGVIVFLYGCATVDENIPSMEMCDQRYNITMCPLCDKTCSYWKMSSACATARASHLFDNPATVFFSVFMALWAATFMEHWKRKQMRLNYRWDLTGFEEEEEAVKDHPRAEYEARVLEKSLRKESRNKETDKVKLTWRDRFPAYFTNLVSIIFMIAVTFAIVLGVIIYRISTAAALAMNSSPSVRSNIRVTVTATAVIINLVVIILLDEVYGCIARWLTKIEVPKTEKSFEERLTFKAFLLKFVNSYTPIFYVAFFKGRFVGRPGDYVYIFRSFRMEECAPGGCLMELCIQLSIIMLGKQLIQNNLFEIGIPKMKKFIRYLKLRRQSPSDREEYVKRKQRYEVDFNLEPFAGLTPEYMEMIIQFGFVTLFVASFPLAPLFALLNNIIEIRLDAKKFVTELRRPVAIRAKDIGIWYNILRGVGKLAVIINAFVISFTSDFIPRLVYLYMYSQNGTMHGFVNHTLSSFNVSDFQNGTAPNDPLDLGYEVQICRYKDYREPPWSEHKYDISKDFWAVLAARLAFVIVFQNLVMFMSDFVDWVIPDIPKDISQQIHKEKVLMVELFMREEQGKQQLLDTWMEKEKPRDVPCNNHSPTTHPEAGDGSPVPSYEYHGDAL
VIM-2 inh – VIM-2 metallo-beta-lactamase inhibitors, primary screen, biochemical, epi-absorbance readout, Pseudomonas aeruginosa enzyme; purified VIM-2, nitrocefin hydrolysis, epi-absorbance fluorescence; inhibition, % at 5.6 µM; hit rate 0.89% among 290,000; AID 1527, 2009;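 active means inhibition above the mean of all tested compounds plus 3 SD, cutoff set per screening run, cut at about 7.5% in these data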;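 further: red hydrolysis product quenches plate fluorescence so inhibitors raise well fluorescence; 0% = enzyme with DMSO and 100% = DMSO without enzyme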
ANO1 activ – TMEM16A chloride channel activators or potentiators, primary screen, cell-based, HTS; Anoctamin-1 (Mus musculus), Q8BHY3; HEK293 TMEM16A/YFP-H148Q/I152L, iodide quench fluorescence; stronger effect = lower value; B-score at 10 µM; hit rate 0.3% among 340,000; AID 623877, 2012;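 active means fluorescence-ratio B-score plate-corrected deviation score at least 3 library SD below zero, with starting fluorescence score within 5 deviations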;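 further: channel opened by trigger with iodide after compound preincubation; score built on the fluorescence ratio of max minus min over baseline; more negative score means more quench and so TMEM16A activation or potentiation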
CHT inh – inhibitors of human choline transporter CHT; High affinity choline transporter 1 (Homo sapiens), Q9GZV3; CHT-expressing cells, membrane potential dye, choline response; stronger effect = lower value; B-score at 10 µM; hit rate 0.86% among 310,000;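 active means B-score over 3 SD under the library average, and starting fluorescence ratio not unusually high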;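 further: choline stimulus applied at its EC90 after an EC20 pre-addition; B-score computed on integrated fluorescence ratio after choline addition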
CHT allo act – CHT positive allosteric modulators, primary screen, cell-based, membrane potential dye, choline EC20 | High affinity choline transporter 1 (Homo sapiens), Q9GZV3 | B-score at 10 µM | CHT-expressing cells; stronger effect = higher value; LV-AA mutant CHT in HEK293 cells | hit rate 0.49% among 310,000;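 active means initial fluorescence not abnormally high and integrated response B-score, plate-corrected, over 3 SD above library mean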
CHT activ conf – CHT activators, confirmation, cell-based, membrane potential dye, duplicate; shares compounds with CHT allo act; CHT-expressing cells, membrane potential dye fluorescence (FDSS); % of choline EC20–EC90 response window; HEK293 expressing CHT LV-AA mutant; choline added at its EC20; activation, % at 10 µM; hit rate 91% among 2,500;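 active means primary screen active, with duplicate mean activation above negative control mean plus 3 SD, cut at about 11% in these data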
HEK293 MP dye – membrane potential response in parental HEK293 cells, counter-screen for CHT activator project, cell-based, membrane potential dye | shares compounds with CHT allo act | ratio readout change at 10 µM, hits read low | membrane potential dye fluorescence (FDSS); measured after EC20 choline addition | AID 623908, 2012 | hit rate 62% among 2,500;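 active means duplicate-averaged ratio beyond 3 SD from buffer wells, up or down, though filed actives are nearly all decreases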
An asterisk follows results filed as active; i = inactive; x = no result given. This is a sample that favours compounds with a hit; in the whole collection about 3.4% have one here.

SMILES | IMP-1 inhibitor | ANO1 block | VIM-2 inh | ANO1 activ | CHT inh | CHT allo act | CHT activ conf | HEK293 MP dye
CC(C)Cn1c(/C=C/c2ccccc2)nc2ccccc21 | -1 | i | -1 | i | i | i | 23* | i
CCN(CC(=O)Nc1c(F)cccc1F)C(=O)Cn1c(=O)cnc2ccccc21 | x | x | x | i | x | x | x | x
Cn1c(=O)c(=O)n(C)c2cc(N3CCCCC3)c(NS(=O)(=O)c3ccc([N+](=O)[O-])cc3)cc21 | -1 | i | 0 | i | i | 10* | 52* | -47*
Cc1cc(-c2ccc(C(C)C)c(S(=O)(=O)N3CCC(C)CC3)c2)on1 | -2 | i | 0 | i | i | i | x | x
CC(=O)c1cccc(NC(=S)NC(=O)c2ccccc2)c1 | 0 | i | -3 | i | i | i | x | x
Cc1ccc(C)c(CSc2nnc(-c3cccs3)n2Cc2ccco2)c1 | -2 | i | 1 | i | i | 7.1* | 60* | i
CCN1CCN(c2nc(-c3cccs3)nc3ccccc23)CC1 | 1 | i | 7 | i | i | 7.1* | 43* | -40*
CCC(C)n1c(=N)c(C#N)cc2c(=O)n3cccc(C)c3nc21 (configuration not stated) | -2 | i | -1 | i | i | 7* | 41* | -53*
Cc1ncc([N+](=O)[O-])n1S(=O)(=O)c1cc(Br)ccc1Br | -5 | i | -2 | i | i | i | x | x
CC1CCN(CCCNC(=O)c2ccc(CSCc3cccc(Cl)c3)o2)CC1 | -5 | i | -4 | i | i | 8.3* | 49* | -35*
CCc1nnc(SCC(=O)N2CCc3ccccc32)n1CC | 0 | i | 0 | i | i | i | x | x
CCn1cnc2cc(NCc3ccncc3)ccc21 | -4 | i | 0 | i | i | i | 49* | -38*
O=C(CN1C(=O)c2ccc([N+](=O)[O-])cc2C1=O)Nc1ccccc1N1CCCC1 | x | i | x | i | i | i | x | x
Cc1ccc(C(CCNC(C)c2cccs2)c2ccco2)cc1 (configuration not stated) | -3 | i | -3 | i | i | i | 12* | i
COc1cnc(-c2ccccn2)nc1N(C)C | -2 | i | 2 | i | i | i | 33* | -36*
CCC(C)(C)n1nnnc1C(c1ccccc1)N1CCc2ccccc2C1 (configuration not stated) | -3 | i | -3 | i | i | 6.3* | 32* | i
CC(C)C(=O)N1CCN(c2cc(N3CCN(C)CC3)c(F)cc2[N+](=O)[O-])CC1 | -4 | i | -4 | i | i | 7.9* | 45* | -49*
COc1ccc2cc(C(N)=O)/c(=N\NC(=O)c3ccccc3)oc2c1 | -3 | i | -2 | i | i | i | x | x
O=C1CCC(c2ccc(-n3ccnc3)cc2)=NN1 | x | i | x | i | i | 7.3* | 23* | -28*
CC(=O)c1ccc(NS(=O)(=O)c2cccc(C(=O)Nc3ccccc3C(=O)O)c2)cc1 | 0 | i | -1 | i | i | i | x | x
Nc1ccc2c(c1)N1CCN=C1S2 | -4 | i | 0 | i | i | i | 54* | -49*
CCN(CC)CCn1c(=N)n(CC(O)c2ccco2)c2ccccc21 (configuration not stated) | -3 | i | -4 | i | i | i | x | x
c1ccc2[nH]c(NCCCN3CCOCC3)nc2c1 | -4 | i | -1 | i | i | 6.4* | 38* | -33*
O=C(c1ccc(COCC(F)(F)F)o1)N1CCCC1 | -2 | i | -3 | i | i | i | x | x
CCN(CC)c1nc(N2CCN(C)CC2)nc2ccccc12 | -4 | i | 1 | i | i | i | 60* | -58*
SMILES | IMP-1 inhibitor | ANO1 block | VIM-2 inh | ANO1 activ | CHT inh | CHT allo act | CHT activ conf | HEK293 MP dye
CSc1ccccc1NC(=O)CN(C)CC(=O)NCc1ccccc1 | -3 | i | -3 | i | i | i | x | x
O=C(NC1CCCCCCC1O)c1ccccc1 (configuration not stated) | x | x | x | i | x | x | x | x
O=C(COc1cc2oc(=O)c3c(c2cc1Cl)CCC3)Nc1ccccn1 | -1 | i | 6 | i | i | i | x | x
COc1ccc(CC(O)COS(N)(=O)=O)cc1 (configuration not stated) | -1 | i | -2 | i | i | i | x | x
CCN(C(=O)CSc1nc2ccccc2n1C)C1CCS(=O)(=O)C1 (configuration not stated) | x | x | x | i | x | x | x | x
Cc1nc2c3cc(F)ccc3n(Cc3ccc(F)cc3)c2s1 | -1 | i | 0 | i | i | i | x | x
COc1cccc(/C=N/n2cncn2)c1OCC#N | -3 | i | -2 | i | i | 6.4* | 3 | i
Cc1ccc([N+](=O)[O-])cc1S(=O)(=O)Nc1cccc(S(=O)(=O)NC2=NCCC2)c1 | x | x | x | i | x | x | x | x
NC(=O)CC(NC(=O)c1cccc(Br)c1)c1ccc(N2CCCCCC2)c([N+](=O)[O-])c1 (configuration not stated) | 0 | i | -1 | i | i | i | x | x
COc1ccccc1CN1C[C@@H]2C[C@@H](c3[nH]c4c(C)cccc4c3C)N3CCC[C@@]23C1=O | 0 | i | 2 | i | i | i | x | x
CS(=O)(=O)n1nc(OC(=O)c2cc(Br)ccc2Cl)cc1N | -3 | i | -2 | i | i | i | x | x
CCOc1ccc(-c2nnc(-c3cccnc3)o2)cc1OCC | -4 | i | 11* | i | i | i | 32* | -27*
